CendR NRP1 mod: modulators of CendR peptide binding to NRP-1, primary screen, biochemical, fluorescence polarization, uHTS | FAM-RPARPAR peptide binding to NRP-1 | inhibition, % at 25 µM | actives 0.85% (n = 360,000);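 active means inhibition or corrected inhibition above about 18%, plus a signal ratio from 0.5 to 1.5, limit read from the data, passing the limit was not always enough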
m5-HT2A agonist: mouse Htr2a agonists via beta-arrestin recruitment, primary screen, cell-based, luminescence; 5-hydroxytryptamine receptor 2A (Mus musculus), P35363; CHO-K1 mHTR2A beta-arrestin complementation; percent of 30 µM serotonin response; activation, % at 7.6 µM; actives 0.66% (n = 360,000);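 active means activation above a run cutoff, the mean activation of all tested compounds plus 3 SD, cut at about 14% in these data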;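 further: 0% = plate median of compound wells and 100% = 30 µM serotonin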
Arrestin-AP2 inh: inhibitors of beta-arrestin/AP2 binding, primary screen, biochemical, GPCR trafficking, flow cytometry. beta-arrestin 1 C-terminal peptide binding to AP2 beta2-adaptin appendage (human). FITC-arrestin peptide / GST-AP2 beads; AP2 beta2 appendage carries R879A mutation. inhibition, % at 10 µM. actives 0.31% (n = 340,000). AID 504490, 2011;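 active means inhibition above a set limit, near 3 SD of compounds lacking own fluorescence, cut at about 54% in these data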;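 further: plate controls were DMSO wells for no effect and 5 µM unlabelled arrestin peptide for full effect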
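system = GST-tagged AP2 beta2-adaptin appendage (R879A) on 4 µm glutathione beads | reagent = FITC-labelled arrestin peptide probe, 50 nM final | schedule = compound with beads 12 min RT, then probe 1 h RT | signal = HyperCyt-sampled flow cytometry, FL1 channel, ex 488/em 535 nm | read-out = percent response from loss of bead-bound FITC fluorescence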
HGIII-sPLA2 inh: human group III sPLA2 inhibitors, primary screen, biochemical, QFRET, BODIPY PC-A2 liposome substrate; QFRET BODIPY PC-A2 liposome hydrolysis, fluorescence; inhibition, % at 12.2 µM; Group 3 secretory phospholipase A2 (Homo sapiens), Q9NZ20; actives 0.56% (n = 370,000);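 active means inhibition above mean plus 3 SD of compounds lying within the high and low control bounds, cut at about 19% in these data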;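 further: 0% = median of test compound wells and 100% = no enzyme DMSO wells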
Target sequence (Q9NZ20 whole entry, looked up): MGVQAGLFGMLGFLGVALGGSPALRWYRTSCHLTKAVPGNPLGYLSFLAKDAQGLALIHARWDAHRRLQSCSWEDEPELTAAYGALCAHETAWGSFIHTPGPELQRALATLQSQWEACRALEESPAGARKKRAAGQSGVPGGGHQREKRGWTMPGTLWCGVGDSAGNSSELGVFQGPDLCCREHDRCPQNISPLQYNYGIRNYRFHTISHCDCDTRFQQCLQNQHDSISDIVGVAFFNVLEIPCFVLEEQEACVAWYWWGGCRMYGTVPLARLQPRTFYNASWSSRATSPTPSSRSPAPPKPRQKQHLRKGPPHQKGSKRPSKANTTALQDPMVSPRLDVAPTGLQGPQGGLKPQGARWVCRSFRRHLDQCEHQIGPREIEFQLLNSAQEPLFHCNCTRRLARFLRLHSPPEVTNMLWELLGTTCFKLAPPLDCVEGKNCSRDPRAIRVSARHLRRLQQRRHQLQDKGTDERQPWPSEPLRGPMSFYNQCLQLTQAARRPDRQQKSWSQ
PfM18AAP inh: PfM18AAP inhibitors, malaria aminopeptidase, primary screen, biochemical, QFRET, recombinant enzyme | inhibition, % at 7.35 µM | M18 aspartyl aminopeptidase (Plasmodium falciparum 3D7) | H-Glu-NHMec fluorogenic cleavage | actives 1.2% (n = 290,000) | AID 1822, 2009;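 active means inhibition above the campaign mean inhibition over all tested compounds plus 3 SD, cut at about 28% in these data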;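 further: 0% = plate median of test compound wells and 100% = 2 mM ZnCl2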
Lipid droplet: inhibitors of hepatocyte lipid droplet formation, primary screen, imaging, high-throughput imaging, BODIPY stain; AML12 mouse hepatocytes, oleate lipid droplets; inhibition, % at 6.5 µM; actives 0.4% (n = 240,000);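 active means lipid droplet intensity inhibited by at least 50%, with more than 500 cells counted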
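Assay system: AML12 mouse liver cells | Compound dosing: One dose, 6.5 µM compound | Read-out basis: Droplet intensity reduction, % inhibition | Measured by: Fluorescence imaging, 20x objective, two fields per well | Schedule: Overnight treatment with compound plus oleate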
MOR ag counter: OPRM1 agonists via beta-arrestin recruitment, confirmation, counter-screen for mouse HTR2A agonist project, cell-based, luminescence, single concentration. U2OS OPRM1 beta-arrestin PathHunter; DMSO 0%, DAMGO 9.3 µM 100%. shares compounds with m5-HT2A agonist. activation, % at 9.3 µM. AID 624380, 2012. actives 5.3% (n = 2,300);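 active means mean activation above the mean of DMSO-only wells plus 3 SD, cut at about 0.5% in these data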
HTR2A ag conf: mouse HTR2A agonists, beta-arrestin recruitment, confirmation, cell-based, luminescence, CHO-K1 PathHunter, triplicate; shares compounds with m5-HT2A agonist; activation, % at 7.6 µM; actives 19% (n = 2,300); DMSO 0%, 30 µM serotonin 100%;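 active means mean activation across triplicates above the hit threshold derived in the original primary screen, cut at about 15% in these data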
An asterisk follows results filed as active; x = no result given; ! = a repeat was not active. Shown are actives, neighbours in structure and some others; about 3.3% of the full set was active somewhere.

SMILES	CendR NRP1 mod	m5-HT2A agonist	Arrestin-AP2 inh	HGIII-sPLA2 inh	PfM18AAP inh	Lipid droplet	MOR ag counter	HTR2A ag conf
COC(=O)C[C@@H]1OC[C@H](Cc2ccccc2)N1S(=O)(=O)c1ccc(C)cc1	11	6	x	12	x	x	x	x
COC(=O)c1cc2c(c3c4cc(OC)ccc4n(S(=O)(=O)c4ccc(OC)cc4)c13)C(=O)N(Cc1ccco1)C2	x	x	x	8	x	x	x	x
O=C(Nc1cccc(C(=O)O)c1)/C(=C\c1ccc2c(c1)OCO2)NC(=O)c1ccc(Br)cc1	4	7	-5	-8	3	-15	x	x
COC(=O)[C@]12C[C@H](CC(=O)N3CCCCC3)C(=O)N(Cc3ccccc3)C1=C[C@H](C(C)(C)C)O[C@@H]2C	x	x	x	4	x	x	x	x
Clc1ccc(CN2CCN(c3ncccn3)CC2)cc1	13	29*	-4	7	-3	-2	0	117*
COc1ccc(-c2n[nH]c(C)c2-c2ccc(Cl)cc2)c(O)c1OC	-3	22*	6	-37	0	-4	0	7
CCCn1c(N)c(C(=O)CSc2nnc(-c3cccs3)n2C2CC2)c(=O)[nH]c1=O	11	28*	-9	-2	x	x	-1	47*
Cc1ccc(N(Cc2ccccc2)C(=O)c2ccc(C)c(S(=O)(=O)N3CCOCC3)c2)cc1	-1	15*	11	7	x	x	0	2
O=C(NC1CCCC1)c1cccc(S(=O)(=O)N2CCCCC2)c1	3	16*	5	1	-3	-3	0	10
O=C1C2C(c3cccc(/C=C/c4ccccc4)c3)CC=CC2C(c2ccc(C(F)(F)F)cc2)N1Cc1ccccc1 (configuration not stated)	11	17*	-6	4	x	6	-1	-5
C=CCc1c(C)nc(-c2ccccc2)nc1N/N=C/c1ccccc1	-3	3	-1	-4	17	-13	x	x
CCOC(=O)c1c2c(n(Cc3ccccc3)c1C)C(=O)C(=O)c1ccccc1-2	32*	15*	12	9	x	x	1.8*	9
Cc1nc(SCC(=O)NCCc2ccccc2)n[nH]1	7	0	3	2	-1	x	x	x
Cc1ccc(-c2c(C(=O)NCC(C)C)oc(=O)c3ccccc23)cc1	x	x	x	9	x	x	x	x
CO[C@@H]1CN(C)C(=O)c2cc(NC(=O)NC3CCCCC3)ccc2OC[C@@H](C)N(CC2CCOCC2)C[C@@H]1C	12	8	x	5	x	x	x	x
CSc1ccc(/C=C/C(=O)OCC(=O)N2CCN(S(=O)(=O)c3ccc(C)cc3C)CC2)cc1	13	24*	39	-2	x	x	0	-2
CC(=O)Nc1ccc(SCCN2CC[C@@H](O)CCC2=O)cc1	20	30*	-2	8	x	x	-1	-4
Cn1nnnc1SCC(=O)N1c2ccccc2Sc2ccccc21	-6	39*	15	5	-9	3	-1	-1
Cc1ccc2c(c1)[C@H]1[C@H](CO2)[C@H](c2ccccc2)[C@]2(C)C(=O)N(CC3CCCO3)CC(=O)N12 (some centres not stated)	-10	18*	0	3	x	x	0	-3
CCOC(=O)CC1Sc2ccccc2NC1=O (configuration not stated)	1	-1	-1	x	-1	x	x	x
CC(C)CCNC(=O)CCn1c(=S)oc2ccccc21	-2	19*	-2	16	-13	3	-1	-3
CSc1ncnc2c1ncn2CCCN(C)CCc1ccccn1	4	9	x	5	x	x	x	x
CCOC(=O)N1C(=O)C[C@](Sc2ccc(OC)cc2)(C(=O)N2CCCC2)[C@H]1c1ccc(OC)cc1	x	x	x	7	x	x	x	x
CC(C)(C)n1nnnc1C(c1cc2ccccc2o1)N(CCC#N)Cc1ccccc1 (configuration not stated)	9	42*	x	-6	x	x	-1	-6
CN1CCc2c(sc(/N=C/c3cc(Cl)ccc3O)c2C#N)C1	-62	19*	-6	-1	5	8	-1	65*
SMILES	CendR NRP1 mod	m5-HT2A agonist	Arrestin-AP2 inh	HGIII-sPLA2 inh	PfM18AAP inh	Lipid droplet	MOR ag counter	HTR2A ag conf
COc1ccc(CC(=O)NNC(=O)c2ccccc2)cc1OC	2	-7	2	-2	x	x	x	x
CCc1nn2c(=O)cc(COC(=O)c3cc(Cl)c(OC)c(OC)c3)nc2s1	-11	17*	6	-4	x	x	0	-3
C=CCn1cnc2c(c1=O)c1nc3ccccc3nc1n2/N=C/c1cccc(OC)c1	2	2	-11	0	x	32	x	x
Cn1cc(C(F)(F)F)nc1-c1ccc(OCC(O)CNCCOc2ccc(O)c(C(N)=O)c2)cc1 (configuration not stated)	-10	33*	-7	-7	x	-10	-1	116*
O=C(OCc1cccc(F)c1)c1ccc2c(=O)n3c(nc2c1)CCC3	-6	18*	32	-2	-20	-5	-1	-4
COc1ccc(NC(=S)c2ccccc2)cc1	-14	-1	0	4	-6	-8	x	x
Clc1ccc(CN2CCN(c3ncccn3)CC2)c(Cl)c1	6	16*	0	7	5	1	0	103*
CSc1ccccc1OCc1cc(C(=O)N2CCN3CCCC3C2)no1 (configuration not stated)	14	-3	-9	-2	-16	11	x	x
O=C(c1ccco1)N1CCN(CC2CC3C=CC2C3)CC1 (configuration not stated)	-4	21*	-5	1	4	5	-1	76*
Cc1ccc(S(=O)(=O)NC(=O)C2(C)CCN2C(=O)c2ccccc2CCc2ccccc2)nc1 (configuration not stated)	-4	-4	x	7	x	x	x	x

Source: PubChem BioAssay
